Assay results reported in ChEMBL document CHEMBL1129983, “Synthesis and structure-activity relationships of carboxylated chalcones: a novel series of CysLT1 (LTD4) receptor antagonists” (J Med Chem, 1997).

How the values were obtained:
[1] = molecular target: T1, Cysteinyl leukotriene receptor 1 (Cavia porcellus) (UniProt Q2NNR5); assay: Percent inhibition against Cysteinyl leukotriene D4 receptor in guinea pig lung membranes using [3H]LTD4 4 at 10 e-5 M; assay type: cell membranes; conditions: Membrane
T1 sequence (whole entry): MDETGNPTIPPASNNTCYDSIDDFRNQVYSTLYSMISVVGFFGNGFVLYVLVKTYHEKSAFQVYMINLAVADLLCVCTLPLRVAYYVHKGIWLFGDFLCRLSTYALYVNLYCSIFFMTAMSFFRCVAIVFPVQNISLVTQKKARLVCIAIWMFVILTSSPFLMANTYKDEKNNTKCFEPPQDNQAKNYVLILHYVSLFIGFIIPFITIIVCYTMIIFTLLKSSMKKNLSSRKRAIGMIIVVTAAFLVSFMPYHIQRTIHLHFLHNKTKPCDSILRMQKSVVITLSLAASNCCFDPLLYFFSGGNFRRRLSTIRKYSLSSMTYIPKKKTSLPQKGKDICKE
Procedure, shortened: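 Same [3H]LTD4 (0.2 nM) filtration binding with guinea pig lung membranes, PIPES pH 7.5, 22 °C, 30 min. Percent inhibition = (maximum binding − counts at highest drug concentration) / maximum binding × 100.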

[2] = molecular target: Cysteinyl leukotriene receptor 1 (Cavia porcellus); assay: Displacement of [3H]LTD4 from Cysteinyl leukotriene D4 receptor in guinea pig lung membranes
Cavia porcellus [3] = species: Cavia porcellus; assay: Inhibition of LTD4 induced contraction of guinea pig ileum; assay type: functional
Procedure, shortened: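 Male guinea pig ileum segments (2 cm), 20 mL organ bath, Tyrode's with atropine and pyrilamine (10⁻⁶ M each), 29 °C, 95% O2/5% CO2, 1.0 g resting tension, isotonic recording. Compounds in DMSO (10⁻⁵ to 3 × 10⁻⁹ M) preincubated 30 min; indomethacin 10⁻⁶ M added 10 min before 10⁻⁸ M LTD4. IC50 from percent inhibition across concentrations.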

Cavia porcellus [4] = assay: Inhibition of LTD4 induced increase of vascular permeability after injection of 10 ng/site at 10 mg/kg intraperitoneally; assay type: functional; conditions: ip, route intraperitoneal
Procedure, shortened: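 Male Hartley guinea pigs (~300 g), fasted 24 h with water available, dosed ip at 10 mg/kg in 0.5% carboxymethylcellulose or saline. One hour later Evans blue 50 mg/kg iv, then LTD4 intradermally on the back. Dorsal skin removed 30 min later, dye extracted and quantified. Reported as percent inhibition versus control.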

Cavia porcellus [5] = species: Cavia porcellus; assay: Inhibition of ovalbumin-induced contraction (10 ng/mL) of guinea pig trachea at 10 uM.; assay type: functional
Procedure, shortened: (§1)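 Ovalbumin-sensitized male Hartley guinea pigs (2 mg ip, ≥2 weeks prior). Tracheal ring strips in Krebs with 3 µM indomethacin, 37 °C, 95% O2/5% CO2, 0.5 g tension, 60 min equilibration. Drug 10 µM preincubated 30 min, then ovalbumin challenge for 20–60 min, followed by 10 µM carbachol. Antigen response expressed as percent of the carbachol contraction.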

Cavia porcellus [6] = assay: Inhibition of LTD4 induced increase of vascular permeability after injection of 10 ng/site at […] intraperitoneally; assay type: functional
Cavia porcellus [7] = species: Cavia porcellus; assay: Inhibition of ovalbumin-induced contraction (10 ng/mL) of guinea pig trachea at 10 uM; assay type: functional; procedure, shortened: as §1

SMILES | Kd [2] [nM] | other results
CCCCOc1ccc(C(=O)O)cc1C(=O)/C=C/c1ccc(OCc2ccc3ccccc3n2)cc1 |  | inhibition [1]: 42%
O=C(O)c1cccc(C(=O)/C=C/c2ccc(OCc3ccc4ccccc4n3)cc2)c1O | 307 | 
O=C(O)COc1ccc(C(=O)/C=C/c2cccc(/C=C/c3ccc4ccccc4n3)c2)c(O)c1 | 204 | 
CCOCCn1c(COc2ccc(/C=C/C(=O)c3ccc(C(=O)O)cc3O)cc2)nc2ccccc21 | 62400 | 
O=C(/C=C/c1cccc(OCc2ccc3ccccc3n2)c1)c1cc(-c2nn[nH]n2)ccc1O | 209 | 
O=C(O)c1cc(Cl)cc(C(=O)/C=C/c2cccc(/C=C/c3ccc4ccccc4n3)c2)c1O |  | IC50 (Cavia porcellus [3]): 360 nM; inhibition in vivo at 10 mg/kg (Cavia porcellus [4]): < 10%
O=C(O)COc1ccc(O)c(C(=O)/C=C/c2cccc(/C=C/c3ccc4ccccc4n3)c2)c1 | 175 | 
O=C(/C=C/c1ccc(OCc2ccc3ccccc3n2)cc1)c1cc(-c2nn[nH]n2)ccc1O |  | IC50 (Cavia porcellus [3]): 240 nM; inhibition in vivo at 10 mg/kg (Cavia porcellus [4]): 72%; Inhibition (Cavia porcellus [5]): 52%
CC(C)(C)c1cc(C(=O)O)c(O)c(C(=O)/C=C/c2cccc(/C=C/c3ccc4ccccc4n3)c2)c1 | 208 | 
O=C(O)c1cc(F)cc(C(=O)/C=C/c2cccc(/C=C/c3ccc4ccccc4n3)c2)c1O | 140 | 
O=C(/C=C/c1ccc(OCc2nccs2)cc1)c1cc(-c2nn[nH]n2)ccc1O | 233 | 
CCOCCn1c(COc2cccc(/C=C/C(=O)c3cc(-c4nn[nH]n4)ccc3O)c2)nc2ccccc21 | 8850 | 
O=C(Nc1cccc2c(=O)cc(-c3nnn[nH]3)oc12)c1ccc(OCCCCc2ccccc2)cc1 |  | Inhibition (Cavia porcellus [6]): 100%; Inhibition (Cavia porcellus [5]): 80%
N#Cc1ccc(C(=O)/C=C/c2ccc(OCc3ccc4ccccc4n3)cc2)cc1 |  | inhibition [1]: 9%
Cn1c(COc2ccc(/C=C/C(=O)c3cc(-c4nn[nH]n4)ccc3O)cc2)nc2ccccc21 |  | IC50 (Cavia porcellus [3]): 190 nM
O=C(O)c1ccc(O)c(C(=O)/C=C/c2ccccc2OCc2ccc3ccccc3n2)c1 |  | inhibition [1]: 18%
O=C(O)c1ccc(O)c(C(=O)/C=C/c2ccc(/C=C/c3ccc4ccccc4n3)cc2)c1 | 585 | 
O=C(O)c1ccc(C(=O)/C=C/c2cccc(OCc3ccc4ccccc4n3)c2)c(O)c1 | 928 | 
O=C(/C=C/c1ccc(OCc2ccc3ccc(Cl)cc3n2)cc1)c1cc(-c2nn[nH]n2)ccc1O | 196 | 
N#Cc1ccc(C(=O)/C=C/c2cccc(OCc3ccc4ccccc4n3)c2)cc1 |  | inhibition [1]: 7%
COC(=O)c1ccc(OC)c(C(=O)/C=C/c2ccc(OCc3ccc4ccccc4n3)cc2)c1 | 357 | 
N#Cc1ccc(O)c(C(=O)/C=C/c2ccc(OCc3ccc4ccccc4n3)cc2)c1 | 4310 | 
COc1ccc(C(=O)O)cc1C(=O)/C=C/c1ccc(OCc2ccc3ccccc3n2)cc1 | 188 | 

SMILES | Kd [2] [nM] | other results
O=C(O)c1cccc(C(=O)/C=C/c2ccc(/C=C/c3ccc4ccccc4n3)cc2)c1O | 200 | 
CCOCCn1c(COc2ccc(/C=C/C(=O)c3cc(-c4nn[nH]n4)ccc3O)cc2)nc2ccccc21 | 527 | 
O=C(O)c1cccc(C(=O)/C=C/c2cccc(/C=C/c3ccc4ccccc4n3)c2)c1O | 26 | IC50 (Cavia porcellus [3]): 52 nM; inhibition in vivo at 10 mg/kg (Cavia porcellus [4]): < 10%; Inhibition (Cavia porcellus [5]): 0%
O=C(/C=C/c1cccc(OCc2ccc3ccccc3c2)c1)c1cc(-c2nn[nH]n2)ccc1O | 19200 | 
O=C(O)c1cc(Br)cc(C(=O)/C=C/c2cccc(OCc3ccc4ccccc4n3)c2)c1O | 205 | 
O=C(/C=C/c1ccc(/C=C/c2ccc3ccc(Cl)cc3n2)cc1)c1cc(-c2nn[nH]n2)ccc1O | 239 | 
N#Cc1ccc(O)c(C(=O)/C=C/c2cccc(OCc3ccc4ccccc4n3)c2)c1 |  | inhibition [1]: 38%
O=C(/C=C/c1cccc(/C=C/c2ccc3ccccc3n2)c1)c1cc(-c2nn[nH]n2)ccc1O | 21 | IC50 (Cavia porcellus [3]): 46 nM
N#Cc1cc(Cl)cc(C(=O)/C=C/c2cccc(/C=C/c3ccc4ccccc4n3)c2)c1O | 449 | 
O=C(O)c1cc(Br)cc2c(=O)cc(-c3ccc4ccccc4n3)oc12 | 14800 | 
O=C(O)c1ccc(O)c(C(=O)/C=C/c2ccccc2OCc2ccccc2)c1 |  | inhibition [1]: 0%
O=C(/C=C/c1cccc(/C=C/c2ccc3ccccc3n2)c1)c1cc(Cl)cc(-c2nn[nH]n2)c1O | 828 | 
O=C(/C=C/c1ccc(OCc2ccc3ccccc3c2)cc1)c1cc(-c2nn[nH]n2)ccc1O |  | inhibition [1]: 4%
O=C(O)c1ccc(C(=O)/C=C/c2ccc(OCc3ccc4ccccc4n3)cc2)c(O)c1 | 1210 | 
O=C(O)c1cc(F)cc(C(=O)/C=C/c2ccc(OCc3ccc4ccccc4n3)cc2)c1O | 396 | 
O=C(/C=C/c1cccc(/C=C/c2ccc3ccccc3n2)c1)c1cc(OCc2nn[nH]n2)ccc1O |  | IC50 (Cavia porcellus [3]): 23 nM; Inhibition (Cavia porcellus [7]): 0%
CCOC(=O)c1ccc(O)c(C(=O)/C=C/c2ccc(OCc3ccc4ccccc4n3)cc2)c1 |  | inhibition [1]: 16%
CCOCCn1c(COc2cccc(/C=C/C(=O)c3cc(Cl)cc(C(=O)O)c3O)c2)nc2ccccc21 | 10500 | 
O=C(O)c1ccc(O)c(C(=O)/C=C/c2ccc(OCc3ccccc3)cc2)c1 |  | inhibition [1]: 23%
CCCc1c(OCC(O)COc2ccc3c(=O)cc(C(=O)O)oc3c2CCC)ccc(C(C)=O)c1O (stereo not given) [FPL-55712] |  | Inhibition (Cavia porcellus [7]): 38%
O=C(O)c1cc(Cl)cc(C(=O)/C=C/c2ccc(OCc3ccc4ccccc4n3)cc2)c1O | 732 | 
O=C(O)c1cc(Br)cc(C(=O)/C=C/c2ccc(OCc3ccc4ccccc4n3)cc2)c1O | 2100 | 
O=C(O)c1ccc(O)c(C(=O)/C=C/c2ccc3ccccc3n2)c1 | 11100 | 
